ChEMBL document CHEMBL1275449, “Potent in vitro antifungal activities of naturally occurring acetylenic acids” (Antimicrob Agents Chemother, 2008)
The source made the active and inactive calls.

Assays:
[1] = system: Trichophyton mentagrophytes; test: Antifungal activity against Trichophyton mentagrophytes ATCC MYA-4439 by CLSI method; assay type: functional, organism-based
Outline: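 Growth scraped from 1- to 6-week-old potato dextrose slants and filtered through Miracloth. Diluted in 5% Alamar blue-RPMI 1640 (MOPS pH 7.0) to 2.7 × 10⁴ CFU/ml. Eleven twofold dilutions in duplicate. Fluorescence at 544 nm excitation/590 nm emission read before and after 35°C, 5 days. IC50 fitted from percent growth. MIC taken as no detectable growth; MFC from clear or blue wells plated on PD agar.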

[2] = system: Pichia kudriavzevii; test: Antifungal activity against Candida krusei ATCC 6258 after 48 hrs by CLSI method; assay type: functional, organism-based; conditions: ATCC 6258, 48 h
Outline: (§1)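 Candida inocula came from 24–72-h SD agar colonies suspended in saline. They were diluted by OD630 standard curve into RPMI 1640 (0.2% dextrose, 0.03% glutamine, 0.165 M MOPS, pH 7.0) to 1.5 × 10³ CFU/ml. Compounds were run as 11 twofold dilutions in 20% DMSO-saline, in duplicate, at 35°C for 48 h, with OD530 read before and after. Percent growth at the top concentration, IC50, MIC, and MFC (SD agar plating) were derived.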

[3] = system: Candida albicans; test: Antifungal activity against Fluconazole resistant Candida albicans clinical isolate 17 after 48 hrs by CLSI method; assay type: functional, organism-based
Outline: (§2)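 CLSI broth microdilution. Colonies from 24–72 h SD agar suspended in saline and sized by OD630 standard curve. Inoculum 1.5 × 10³ CFU/ml (final) in RPMI 1640 (0.2% dextrose, 0.03% glutamine, 0.165 M MOPS, pH 7.0). Twofold dilutions (11 levels) from 20% DMSO-saline, in duplicate. 35°C for 48 h, OD530 read before and after. IC50 fitted from % growth. MIC: no detectable growth. MFC: subculture onto SD agar.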

[4] = system: Candida albicans; test: Antifungal activity against Fluconazole resistant Candida albicans clinical isolate 1 after 48 hrs by CLSI method; assay type: functional, organism-based; outline: as §2
[5] = system: Candida albicans; test: Antifungal activity against Candida albicans ATCC 200955 after 48 hrs by CLSI method; assay type: functional, organism-based; conditions: ATCC 200955, 48 h; outline: as §2
[6] = system: Candida albicans; test: Antifungal activity against Candida albicans ATCC 90028 after 48 hrs by CLSI method; assay type: functional, organism-based; conditions: ATCC 90028, 48 h; outline: as §2
[7] = system: Candida albicans; test: Antifungal activity against Candida albicans ATCC 14053 at 162.1 uM after 48 hrs by CLSI method; assay type: functional, organism-based
[8] = system: Candida albicans; test: Antifungal activity against Candida albicans ATCC 60193 at 162.1 uM after 48 hrs by CLSI method; assay type: functional, organism-based; outline: as §1
[9] = system: Candida albicans; test: Antifungal activity against Candida albicans ATCC 32354 at 162.1 uM after 48 hrs by CLSI method; assay type: functional, organism-based; outline: as §1
[10] = system: Candida albicans; test: Antifungal activity against Candida albicans ATCC 90028 at 162.1 uM after 48 hrs by CLSI method; assay type: functional, organism-based; outline: as §1
[11] = system: Candida albicans; test: Antifungal activity against Candida albicans ATCC 200955 at 162.1 uM after 48 hrs by CLSI method; assay type: functional, organism-based; outline: as §1
[12] = system: Candida albicans; test: Antifungal activity against Fluconazole resistant Candida albicans isolate 1 at 162.1 uM after 48 hrs by CLSI method; assay type: functional, organism-based
Outline: (§3)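 Candida in CLSI broth microdilution. Saline colony suspension set to 1.5 × 10³ CFU/ml (final) in MOPS-buffered RPMI 1640, pH 7.0. Test agent given as twofold serial dilutions in 20% DMSO-saline, duplicate wells. 35°C for 48 h. Growth read as OD530 before and after incubation. Percent inhibition scored at the highest test concentration.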

[13] = system: Candida albicans; test: Antifungal activity against Fluconazole resistant Candida albicans isolate 17 at 162.1 uM after 48 hrs by CLSI method; assay type: functional, organism-based; outline: as §3
[14] = system: Nakaseomyces glabratus; test: Antifungal activity against Candida glabrata ATCC 90030 at 162.1 uM after 48 hrs by CLSI method; assay type: functional, organism-based; outline: as §1
[15] = system: Pichia kudriavzevii; test: Antifungal activity against Candida krusei ATCC 6258 at 162.1 uM after 48 hrs by CLSI method; assay type: functional, organism-based; outline: as §1
[16] = system: Candida parapsilosis; test: Antifungal activity against Candida parapsilosis ATCC 22019 at 162.1 uM after 48 hrs by CLSI method; assay type: functional, organism-based
Outline: (§4)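 Yeast suspensions made from 3-5 colonies off 24-72 h SD agar plates in saline. They were diluted by OD630 standard curve in RPMI 1640 (0.2% dextrose, 0.03% glutamine, 0.165 M MOPS, pH 7.0) to 1.5 × 10³ CFU/ml. Twofold dilutions (11 concentrations, 20% DMSO-saline) run in duplicate. OD530 read before and after 35°C, 48 h. Line values are top test concentrations; no-growth endpoints give MIC/MFC.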

[17] = system: Candida albicans; test: Antifungal activity against Candida albicans ATCC 32354 after 48 hrs by CLSI method; assay type: functional, organism-based; conditions: ATCC 32354, 48 h; outline: as §2
[18] = system: SK-MEL; test: Cytotoxicity against human SK-MEL cells up to 32 uM by neutral red method; assay type: cell-based
Outline: (§5)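 Neutral red uptake cytotoxicity, top concentration 32 μM.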

[19] = system: KB; test: Cytotoxicity against human KB cells up to 32 uM by neutral red method; assay type: cell-based; outline: as §5
[20] = system: BT-549; test: Cytotoxicity against human BT549 cells up to 32 uM by neutral red method; assay type: cell-based; outline: as §5
[21] = system: SK-OV-3; test: Cytotoxicity against human SKOV3 cells up to 32 uM by neutral red method; assay type: cell-based; outline: as §5
[22] = system: Vero; test: Cytotoxicity against African green monkey Vero cells up to 32 uM by neutral red method; assay type: cell-based; conditions: chlorocebus sabaeus; outline: as §5
[23] = system: LLC-PK1; test: Cytotoxicity against pig LLC-PK1 cells up to 32 uM by neutral red method; assay type: cell-based, Sus scrofa; outline: as §5
[24] = system: Candida albicans; test: Antifungal activity against Candida albicans ATCC 14053 after 48 hrs by CLSI method; assay type: functional, organism-based; conditions: ATCC 14053, 48 h; outline: as §2
[25] = system: Candida albicans; test: Antifungal activity against Candida albicans ATCC 60193 after 48 hrs by CLSI method; assay type: functional, organism-based; conditions: ATCC 60193, 48 h; outline: as §2
[26] = system: Candida tropicalis; test: Antifungal activity against Candida tropicalis ATCC 750 at 162.1 uM after 48 hrs by CLSI method; assay type: functional, organism-based; outline: as §4
[27] = system: Cryptococcus neoformans; test: Antifungal activity against Cryptococcus neoformans ATCC 90113 at 162.1 uM after 72 hrs by CLSI method; assay type: functional, organism-based
Outline: (§6)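 SD broth replaced RPMI because growth in RPMI was poor; other CLSI conditions were kept. Inoculum was 1.5 × 10³ CFU/ml from colonies on SD agar, checked by plating. Twofold serial dilutions (11 concentrations) in 20% DMSO-saline were tested in duplicate. OD530 was read before and after incubation at 35°C for 72 h. Percent growth gave IC50; the MIC is the lowest concentration with no detectable growth.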

[28] = system: Cryptococcus neoformans; test: Antifungal activity against Cryptococcus neoformans ATCC 66031 at 162.1 uM after 72 hrs by CLSI method; assay type: functional, organism-based; outline: as §6
[29] = system: Aspergillus fumigatus; test: Antifungal activity against Aspergillus fumigatus ATCC 204305 at 162.1 uM after 48 hrs by CLSI method; assay type: functional, organism-based
[30] = system: Aspergillus fumigatus; test: Antifungal activity against Aspergillus fumigatus ATCC 90906 at 162.1 uM after 48 hrs by CLSI method; assay type: functional, organism-based
[31] = system: Aspergillus flavus; test: Antifungal activity against Aspergillus flavus ATCC 204304 at 162.1 uM after 48 hrs by CLSI method; assay type: functional, organism-based
[32] = system: Aspergillus niger; test: Antifungal activity against Aspergillus niger ATCC 16404 at 162.1 uM after 48 hrs by CLSI method; assay type: functional, organism-based
[33] = system: Trichophyton mentagrophytes; test: Antifungal activity against Trichophyton mentagrophytes ATCC MYA-4439 at 162.1 uM after 5 days by CLSI method; assay type: functional, organism-based
[34] = system: Trichophyton mentagrophytes; test: Antifungal activity against Trichophyton mentagrophytes ATCC 9533 at 162.1 uM after 5 days by CLSI method; assay type: functional, organism-based
[35] = system: Trichophyton rubrum; test: Antifungal activity against Trichophyton rubrum ATCC MYA-4438 at 162.1 uM after 5 days by CLSI method; assay type: functional, organism-based
[36] = system: Trichophyton rubrum; test: Antifungal activity against Trichophyton rubrum ATCC 10218 at 162.1 uM after 5 days by CLSI method; assay type: functional, organism-based
[37] = system: Aspergillus fumigatus; test: Antifungal activity against Aspergillus fumigatus ATCC 90906 after 48 h by CLSI method; conditions: ATCC 90906, 48 h
[38] = system: Aspergillus fumigatus; test: Antifungal activity against Aspergillus fumigatus ATCC 204305 after 48 h by CLSI method; conditions: ATCC 204305, 48 h

CCCCCCCCCCCCCC#CCCCCC(=O)O [6-ICOSYNOIC ACID]
55 µM: IC50 [3]
86.6 µM: IC50 [4]
53.4 µM: IC50 [5]
inactive: Activity [7] | Activity [8] | Activity [9] | Activity [10] | Activity [11] | Activity [12] | Activity [13] | Activity [14] | Activity [15] | Activity [16] | Activity [26] | Activity [27] | Activity [28] | Activity [29] | Activity [30] | Activity [31] | Activity [32] | Activity [33] | Activity [34] | Activity [35] | Activity [36]
> 162 µM: IC50 [1] | IC50 [17] | IC50 [24]
67.3 µM: IC50 [6]
106 µM: IC50 [2]
81 µM: IC50 [25] | IC50 [37]
Non-toxic: Activity [18] | Activity [19] | Activity [20] | Activity [21] | Activity [22] | Activity [23]
32.3 µM: IC50 [38]
